Data from ChEMBL document CHEMBL2440006, “Mastering tricyclic ring systems for desirable functional cannabinoid activity” (Eur J Med Chem, 2013).
Calls of active or inactive are those of the source.

How the values were obtained:
Cannabinoid receptor 2 [1] = biological target: T1, Cannabinoid receptor 2 (Homo sapiens, UniProt P34972); assay: Agonist activity at human recombinant CB2 receptor expressed in CHO cells after 1 hr by [35S]GTPgammaS binding assay; format: functional, cell-based
Cannabinoid receptor 2 [2] = biological target: T1, Cannabinoid receptor 2; assay: Agonist activity at human recombinant CB2 receptor expressed in CHO cells after 1 hr by [35S]GTPgammaS binding assay relative to CP55940; format: functional, cell-based
Summary of the method: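 Membranes from CHO cells expressing hCB1 or hCB2, preincubated at least 15 min on ice with 30 μM GDP solution. GTP-γ-[35S] with WGA-PVT SPA beads. Eight concentrations, 0.001–10 μM, in duplicate. Incubated 1 h at room temperature, centrifuged, then a further 1 h before counting. […] Mean of two determinations.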

Rattus norvegicus = assay: Antiallodynic activity in ip dosed Sprague-Dawley rat spinal nerve ligation model of neuropathic pain assessed as reduction of tactile allodynia; format: functional, organism-based
Summary of the method: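 Male Sprague Dawley rats, 120–150 g. Left L5/L6 spinal nerves ligated under isoflurane; tested three weeks later. Single i.p. bolus, 5–20 mg/kg, in 30% hydroxypropyl-β-cyclodextrin in PBS, prepared within 1 h before injection. Paw withdrawal threshold by von Frey filaments, 50% threshold by up-down method. Seven rats per group. Repeated-measures ANOVA with Dunnett's test vs time 0.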

Cannabinoid receptor 2 [3] = biological target: T1, Cannabinoid receptor 2; assay: Agonist activity at human recombinant […] receptor expressed in CHO cells at 1 uM after 1 hr by [35S]GTPgammaS binding assay; format: functional, cell-based
Cannabinoid receptor 2 [4] = biological target: T1, Cannabinoid receptor 2; assay: Antagonist activity at human recombinant […] receptor expressed in CHO cells at 1 uM after 1 hr by [35S]GTPgammaS binding assay; format: functional, cell-based
Cannabinoid receptor 2 [5] = biological target: T1, Cannabinoid receptor 2; assay: Induction of human CB2 receptor internalization expressed in HEK293 cells at 10 uM relative to CP55940; format: cell-based
Summary of the method: (§1)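 Cells stably expressing human CB1 or human CB2 receptors, exposed to test compound alone. […] Mean of two determinations.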

[6] = biological target: Cannabinoid receptor 1 (Homo sapiens) (UniProt P21554); assay: Induction of human CB1 receptor internalization expressed in HEK293 cells at 10 uM relative to CP55940; format: cell-based; summary of the method: as §1
Chain of Cannabinoid receptor 1 (Homo sapiens) (P21554 whole entry): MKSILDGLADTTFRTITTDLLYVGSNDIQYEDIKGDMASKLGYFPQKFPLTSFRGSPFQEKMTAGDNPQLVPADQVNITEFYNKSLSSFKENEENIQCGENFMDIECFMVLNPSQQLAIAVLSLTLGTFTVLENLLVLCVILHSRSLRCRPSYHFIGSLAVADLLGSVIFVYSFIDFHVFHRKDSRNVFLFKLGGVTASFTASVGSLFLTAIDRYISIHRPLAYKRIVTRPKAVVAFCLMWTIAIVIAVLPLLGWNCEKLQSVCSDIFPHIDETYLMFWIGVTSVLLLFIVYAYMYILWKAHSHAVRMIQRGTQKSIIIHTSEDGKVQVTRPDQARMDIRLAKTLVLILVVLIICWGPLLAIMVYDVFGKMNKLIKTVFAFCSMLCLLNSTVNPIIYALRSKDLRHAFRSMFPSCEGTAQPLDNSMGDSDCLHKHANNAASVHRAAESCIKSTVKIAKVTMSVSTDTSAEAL

Cannabinoid receptor 2 [7] = biological target: T1, Cannabinoid receptor 2; assay: Displacement of [3H]-CP55940 from human CB2 receptor expressed in HEK293 cells after 1.5 hrs by microbeta liquid scintillation counting analysis; format: cell-based; conditions: read-out: Ki
Summary of the method: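 Membranes from rat brain homogenate (CB1) or HEK293 cells expressing human CB2. GF/B filtration, then scintillation counting. IC50 by three-parameter logistic fit, Ki by Cheng-Prusoff. Three experiments in triplicate.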

Cannabinoid receptor 1 = Cannabinoid receptor 1 (Rattus norvegicus, UniProt P20272); assay: Displacement of [3H]-CP55940 from CB1 receptor in rat brain homogenate after 1.5 hrs by microbeta liquid scintillation counting analysis; format: tissue-based; conditions: read-out: Ki
Chain of Cannabinoid receptor 1 (P20272 whole entry): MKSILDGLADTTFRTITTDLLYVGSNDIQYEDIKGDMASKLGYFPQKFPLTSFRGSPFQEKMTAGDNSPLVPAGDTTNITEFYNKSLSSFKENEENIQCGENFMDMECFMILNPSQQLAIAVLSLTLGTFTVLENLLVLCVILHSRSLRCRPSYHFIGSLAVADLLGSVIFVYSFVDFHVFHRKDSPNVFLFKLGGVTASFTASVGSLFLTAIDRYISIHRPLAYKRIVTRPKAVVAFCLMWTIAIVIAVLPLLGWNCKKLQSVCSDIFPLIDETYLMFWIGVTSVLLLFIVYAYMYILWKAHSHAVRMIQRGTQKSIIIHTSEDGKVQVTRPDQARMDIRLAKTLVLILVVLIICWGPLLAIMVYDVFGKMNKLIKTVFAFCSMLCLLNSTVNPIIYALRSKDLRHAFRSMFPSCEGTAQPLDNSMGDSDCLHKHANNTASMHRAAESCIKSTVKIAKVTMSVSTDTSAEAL
Summary of the method: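 Membranes from rat brain homogenate (CB1) or HEK293 cells expressing human CB2. […] GF/B filtration, then scintillation counting. […] IC50 by three-parameter logistic fit, Ki by Cheng-Prusoff. Three experiments in triplicate.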

[8] = Selectivity ratio of Ki for rat CB1 receptor to Ki for human CB2 receptor

T1 sequence (P34972 whole entry): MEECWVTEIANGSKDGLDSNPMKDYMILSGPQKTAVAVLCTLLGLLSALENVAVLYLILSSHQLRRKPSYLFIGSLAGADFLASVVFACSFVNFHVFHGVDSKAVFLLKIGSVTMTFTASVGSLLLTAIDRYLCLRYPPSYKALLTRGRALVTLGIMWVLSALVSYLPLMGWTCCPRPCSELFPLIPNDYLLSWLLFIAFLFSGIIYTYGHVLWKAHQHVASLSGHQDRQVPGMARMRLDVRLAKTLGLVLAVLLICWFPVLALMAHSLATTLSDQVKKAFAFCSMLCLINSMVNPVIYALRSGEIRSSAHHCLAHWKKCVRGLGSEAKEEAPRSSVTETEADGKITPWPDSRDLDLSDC

SMILES: CS(=O)(=O)NCCCn1c2ccccc2c2cc(C(=O)N3CCCCC3)ccc21
- EC50 (Cannabinoid receptor 2 [1]): 7.3 nM
- Emax (Cannabinoid receptor 2 [2]): 59.6%
- Activity (Rattus norvegicus): Dose-dependent effect
- Activity (Cannabinoid receptor 2 [3]): inactive
- Activity (Cannabinoid receptor 2 [4]): inactive
- Activity (Cannabinoid receptor 2 [5]): 116%
- Activity [6]: 54.1%
- Ki (Cannabinoid receptor 2 [7]): 62 nM
- Ki (Cannabinoid receptor 1): 1470 nM
- Ratio Ki [8]: 23.7
